Measurements published in ChEMBL document CHEMBL1687796, “Synthesis and spectrum of the neoglycoside ACHN-490” (2010).
Converted amounts (≈) assume the structure as drawn.

Tests used:
Staphylococcus aureus [1] = test: Antibacterial activity against aminoglycoside-resistant Staphylococcus aureus expressing APH(2'') + AAC(6') by broth microdilution method; format: functional
Outline: (§1)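 MICs were measured by broth microdilution following CLSI guidance. The strains formed a 25-strain screening panel with diverse aminoglycoside resistance mechanisms. The panel included Gram-negative and S. aureus strains carrying key aminoglycoside-modifying enzymes, strains with altered permeability or efflux, and an armA ribosomal methyltransferase strain.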

Acinetobacter = test: Antibacterial activity against aminoglycoside-resistant Acinetobacter spp. expressing APH(3')-6 by broth microdilution method; format: functional
Outline: (§2)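 Clinical aminoglycoside-resistant isolates were each carrying a single aminoglycoside-modifying enzyme. […] MICs were determined by CLSI broth microdilution.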

[2] = system: Acinetobacter calcoaceticus; test: Antibacterial activity against aminoglycoside-resistant Acinetobacter calcoaceticus expressing AAC(6')-1 by broth microdilution method; format: functional; outline: as §2
Pseudomonas aeruginosa [3] = test: Antibacterial activity against Pseudomonas aeruginosa ATCC 27853 by broth microdilution method; format: functional
Pseudomonas aeruginosa [4] = test: Antibacterial activity against wild type Pseudomonas aeruginosa expressing efflux pump by broth microdilution method; format: functional
Outline: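 MIC was determined by CLSI broth microdilution, read in μg/ml. The strain came from a 25-strain screening panel with diverse aminoglycoside resistance mechanisms. The panel included strains with changes in permeability or efflux, key aminoglycoside-modifying enzymes and an armA methyltransferase strain.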

Pseudomonas aeruginosa [5] = test: Antibacterial activity against efflux pump deficient Pseudomonas aeruginosa by broth microdilution method; format: functional
Pseudomonas aeruginosa [6] = test: Antibacterial activity against Pseudomonas aeruginosa expressing AAC(3)-1 by broth microdilution method; format: functional
Pseudomonas aeruginosa [7] = test: Antibacterial activity against Pseudomonas aeruginosa expressing AAC(6')-2 by broth microdilution method; format: functional
Citrobacter = test: Antibacterial activity against Citrobacter spp. by broth microdilution method; format: functional
Outline: (§3)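 MICs were determined by CLSI broth microdilution against clinical isolate panels that included aminoglycoside-resistant isolates. […] MIC90 was derived per group and not calculated when n was <10. Imipenem, ceftobiprole, ciprofloxacin and tigecycline MICs were also determined for the resistant isolates.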

Enterobacter sp. = test: Antibacterial activity against Enterobacter spp. by broth microdilution method; format: functional; outline: as §3
Klebsiella sp. = test: Antibacterial activity against Klebsiella spp. by broth microdilution method; format: functional; outline: as §3
Proteus mirabilis = test: Antibacterial activity against Proteus mirabilis by broth microdilution method; format: functional; outline: as §3
[8] = Antibacterial activity against indole positive Proteae by broth microdilution method; format: functional; outline: as §3
Staphylococcus sp. = test: Antibacterial activity against Staphylococcus spp. by broth microdilution method; format: functional; outline: as §3
Acinetobacter sp. = test: Antibacterial activity against Acinetobacter spp. by broth microdilution method; format: functional; outline: as §3
Pseudomonas aeruginosa [9] = test: Antibacterial activity against Pseudomonas aeruginosa by broth microdilution method; format: functional; outline: as §3
Citrobacter freundii [10] = test: Antibacterial activity against aminoglycoside-resistant Citrobacter freundii expressing AAC(3)-2 by broth microdilution method; format: functional; outline: as §2
Enterobacter cloacae [11] = test: Antibacterial activity against aminoglycoside-resistant Enterobacter cloacae expressing AAC(3)-2 by broth microdilution method; format: functional; outline: as §2
Klebsiella pneumoniae [12] = test: Antibacterial activity against aminoglycoside-resistant Klebsiella pneumoniae expressing AAC(3)-2 by broth microdilution method; format: functional; outline: as §2
Serratia liquefaciens = test: Antibacterial activity against aminoglycoside-resistant Serratia liquefaciens expressing AAC(3)-2 by broth microdilution method; format: functional; outline: as §2
Escherichia coli [13] = test: Antibacterial activity against aminoglycoside-resistant Escherichia coli expressing AAC(3)-4 by broth microdilution method; format: functional; outline: as §2
Citrobacter freundii [14] = test: Antibacterial activity against aminoglycoside-resistant Citrobacter freundii expressing AAC(6')-1 by broth microdilution method; format: functional; outline: as §2
Klebsiella aerogenes = test: Antibacterial activity against aminoglycoside-resistant Enterobacter aerogenes expressing AAC(6')-1 by broth microdilution method; format: functional; outline: as §2
Escherichia coli [15] = test: Antibacterial activity against aminoglycoside-resistant Escherichia coli expressing AAC(6')-1 by broth microdilution method; format: functional; outline: as §2
Klebsiella pneumoniae [16] = test: Antibacterial activity against aminoglycoside-resistant Klebsiella pneumoniae expressing AAC(6')-1 by broth microdilution method; format: functional; outline: as §2
Serratia marcescens [17] = test: Antibacterial activity against aminoglycoside-resistant Serratia marcescens expressing AAC(6')-1 by broth microdilution method; format: functional; outline: as §2
Staphylococcus aureus [18] = test: Antibacterial activity against aminoglycoside-resistant Staphylococcus aureus expressing ANT(4',4'')-2 by broth microdilution method; format: functional; outline: as §2
[19] = system: Staphylococcus epidermidis; test: Antibacterial activity against aminoglycoside-resistant Staphylococcus epidermidis expressing ANT(4',4'')-2 by broth microdilution method; format: functional; outline: as §2
Staphylococcus aureus [20] = test: Antibacterial activity against aminoglycoside-resistant Staphylococcus aureus expressing APH(2'') + AAC(6')-1 by broth microdilution method; format: functional; outline: as §2
Acinetobacter baumannii [21] = test: Antibacterial activity against aminoglycoside-resistant Acinetobacter baumannii expressing ANT(2'')-1 by broth microdilution method; format: functional; outline: as §2
Acinetobacter baumannii [22] = test: Antibacterial activity against aminoglycoside-resistant Acinetobacter baumannii expressing APH(3')-6 by broth microdilution method; format: functional; outline: as §2
Pseudomonas aeruginosa [23] = test: Antibacterial activity against aminoglycoside-resistant Pseudomonas aeruginosa expressing AAC(6')-2 by broth microdilution method; format: functional; outline: as §2
Pseudomonas aeruginosa [24] = test: Antibacterial activity against aminoglycoside-resistant Pseudomonas aeruginosa expressing ANT(2'')-1 by broth microdilution method; format: functional; outline: as §2
[25] = system: Staphylococcus epidermidis; test: Antibacterial activity against aminoglycoside-resistant Staphylococcus epidermidis expressing APH(3')-3 by broth microdilution method; format: functional
Escherichia coli [26] = test: Antibacterial activity against aminoglycoside-resistant Escherichia coli expressing ANT(6')-1 by broth microdilution method; format: functional; outline: as §2
Escherichia coli [27] = test: Antibacterial activity against Escherichia coli ATCC 25922 by broth microdilution method; format: functional; outline: as §1
Escherichia coli [28] = test: Antibacterial activity against aminoglycoside-resistant Escherichia coli expressing armA methylase by broth microdilution method; format: functional; outline: as §1
Serratia marcescens [29] = test: Antibacterial activity against aminoglycoside-resistant Serratia marcescens expressing ANT(2''), AAC(6') by broth microdilution method; format: functional; outline: as §1
Staphylococcus aureus [30] = test: microbe, parasite or virus in culture
Staphylococcus aureus [31] = test: microbe, parasite or virus in culture; remark: listed apart in the source
Escherichia coli [32] = test: Antibacterial activity against aminoglycoside-resistant Escherichia coli expressing APH(3')-1b by broth microdilution method
Escherichia coli [33] = test: Antibacterial activity against aminoglycoside-resistant Escherichia coli expressing AAC(3)-IVa by broth microdilution method
Serratia marcescens [34] = test: Antibacterial activity against aminoglycoside-resistant Serratia marcescens expressing ANT(2'')-I by broth microdilution method
Enterobacter cloacae [35] = test: Antibacterial activity against aminoglycoside-resistant Enterobacter cloacae expressing ANT(2'')-I by broth microdilution method
Klebsiella pneumoniae [36] = test: Antibacterial activity against aminoglycoside-resistant Klebsiella pneumoniae expressing ANT(2'')-I by broth microdilution method
Pluralibacter gergoviae = test: Antibacterial activity against aminoglycoside-resistant Enterobacter gergoviae expressing ANT(2'')-I by broth microdilution method

For `NCC[C@H](O)C(=O)N[C@@H]1C[C@H](N)[C@@H](O[C@H]2O[C@H](CN)[C@@H](O)[C@H](O)[C@H]2O)[C@H](O)[C@H]1O[C@H]1O[C@H](CO)[C@@H](O)[C@H](N)[C@H]1O` [AMIKACIN], the MIC (Staphylococcus aureus [1]) was 64 µg/mL, the MIC (Acinetobacter) was over 64 µg/mL and the MIC [2] was 32 µg/mL (≈ 54.6 µM). The MIC (Pseudomonas aeruginosa [3]) was 2 µg/mL (≈ 3.42 µM), the MIC (Pseudomonas aeruginosa [4]) was 4 µg/mL (≈ 6.83 µM) and the MIC (Pseudomonas aeruginosa [5]) was 0.5 µg/mL (≈ 0.854 µM). It also gave an MIC (Pseudomonas aeruginosa [6]) of 4 µg/mL (≈ 6.83 µM), an MIC (Pseudomonas aeruginosa [7]) of 4 µg/mL (≈ 6.83 µM) and an MIC50 (Citrobacter) of 32 µg/mL (≈ 54.6 µM). The MIC50 (Enterobacter sp.) was 8 µg/mL (≈ 13.7 µM), the MIC90 (Enterobacter sp.) was 64 µg/mL (≈ 109 µM) and the MIC50 (Klebsiella sp.) was 32 µg/mL (≈ 54.6 µM). It also gave an MIC90 (Klebsiella sp.) of over 64 µg/mL, an MIC50 (Proteus mirabilis) of 8 µg/mL (≈ 13.7 µM) and an MIC90 (Proteus mirabilis) of 64 µg/mL (≈ 109 µM). It also gave an MIC50 [8] of 8 µg/mL (≈ 13.7 µM), an MIC50 (Staphylococcus sp.) of 16 µg/mL (≈ 27.3 µM) and an MIC90 (Staphylococcus sp.) of over 64 µg/mL. The MIC50 (Acinetobacter sp.) was over 64 µg/mL, the MIC90 (Acinetobacter sp.) was over 64 µg/mL and the MIC50 (Pseudomonas aeruginosa [9]) was 16 µg/mL (≈ 27.3 µM). It also gave an MIC90 (Pseudomonas aeruginosa [9]) of over 64 µg/mL, an MIC (Citrobacter freundii [10]) of 4 µg/mL (≈ 6.83 µM) and an MIC (Enterobacter cloacae [11]) of 4 µg/mL (≈ 6.83 µM). For the same compound, the MIC (Klebsiella pneumoniae [12]) was 4 µg/mL (≈ 6.83 µM), the MIC (Serratia liquefaciens) was 4 µg/mL (≈ 6.83 µM) and the MIC (Escherichia coli [13]) was 2 µg/mL (≈ 3.42 µM). For the same compound, the MIC (Citrobacter freundii [14]) was 30 µg/mL (≈ 51.2 µM), the MIC (Klebsiella aerogenes) was 30 µg/mL (≈ 51.2 µM) and the MIC (Escherichia coli [15]) was 30 µg/mL (≈ 51.2 µM). The MIC (Klebsiella pneumoniae [16]) was 30 µg/mL (≈ 51.2 µM), the MIC (Serratia marcescens [17]) was 30 µg/mL (≈ 51.2 µM) and the MIC (Staphylococcus aureus [18]) was 13 µg/mL (≈ 22.2 µM). The MIC [19] was 13 µg/mL (≈ 22.2 µM), the MIC (Staphylococcus aureus [20]) was 18 µg/mL and the MIC (Acinetobacter baumannii [21]) was 16 µg/mL (≈ 27.3 µM). For the same compound, the MIC (Acinetobacter baumannii [22]) was over 64 µg/mL, the MIC (Pseudomonas aeruginosa [23]) was 14 µg/mL (≈ 23.9 µM) and the MIC (Pseudomonas aeruginosa [24]) was 8 µg/mL (≈ 13.7 µM). It also gave an MIC [25] of 4 µg/mL (≈ 6.83 µM), an MIC (Escherichia coli [26]) of 32 µg/mL (≈ 54.6 µM) and an MIC (Escherichia coli [27]) of 2 µg/mL (≈ 3.42 µM). It also gave an MIC (Escherichia coli [28]) of over 64 µg/mL, an MIC (Serratia marcescens [29]) of 8 µg/mL (≈ 13.7 µM) and an MIC (Staphylococcus aureus [30]) of 2 µg/mL (≈ 3.42 µM). It also gave an MIC (Staphylococcus aureus [31]) of over 64 µg/mL, an MIC (Escherichia coli [32]) of 0.5 µg/mL (≈ 0.854 µM) and an MIC (Escherichia coli [33]) of 4 µg/mL (≈ 6.83 µM). For the same compound, the MIC (Serratia marcescens [34]) was 2 µg/mL (≈ 3.42 µM), the MIC (Enterobacter cloacae [35]) was 2 µg/mL (≈ 3.42 µM) and the MIC (Klebsiella pneumoniae [36]) was 2 µg/mL (≈ 3.42 µM). It also gave an MIC (Pluralibacter gergoviae) of 2 µg/mL (≈ 3.42 µM).
